{
  "source": "ChEMBL document CHEMBL1138216",
  "about": "“Design and synthesis of novel derivatives of the muscarinic agonist tetra(ethylene glycol)(3-methoxy-1,2,5-thiadiazol-4-yl) [3-(1-methyl-1,2,5,6-tetrahydropyrid-3-yl)-1,2,5-thiadiazol-4-yl] ether (CDD-0304): effects of structural modifications on the binding and activity at muscarinic receptor …” (J Med Chem, 2006)",
  "key": {"[1]": {"target": "T1, Muscarinic acetylcholine receptor M1 (Homo sapiens) (UniProt P11229)", "T1 sequence (whole entry)": "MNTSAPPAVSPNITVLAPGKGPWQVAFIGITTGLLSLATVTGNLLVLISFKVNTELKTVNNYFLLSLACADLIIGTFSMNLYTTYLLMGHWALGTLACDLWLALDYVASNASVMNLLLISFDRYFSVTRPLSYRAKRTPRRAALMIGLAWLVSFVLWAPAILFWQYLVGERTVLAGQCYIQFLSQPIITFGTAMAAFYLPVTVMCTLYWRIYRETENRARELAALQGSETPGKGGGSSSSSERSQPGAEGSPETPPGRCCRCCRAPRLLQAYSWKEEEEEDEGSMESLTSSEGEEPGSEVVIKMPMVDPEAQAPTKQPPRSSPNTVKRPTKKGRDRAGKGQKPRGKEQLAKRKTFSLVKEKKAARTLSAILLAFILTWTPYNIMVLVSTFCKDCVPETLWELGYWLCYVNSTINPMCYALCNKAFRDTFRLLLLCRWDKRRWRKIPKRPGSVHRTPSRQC", "test": "Agonist activity at human M1 receptor expressed in A9 L cells assessed as stimulation of phosphoinositide hydrolysis relative to carbachol", "format": "functional, cell-based", "settings": "L929", "method_in_brief": "(§1)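 A9 L cells stably expressing the receptor, seeded 24 h, labelled overnight with 10 µCi/mL [3H]inositol in inositol-free DMEM; ligands in HBSS with 10 mM LiCl, 20 mM HEPES, 37 °C, 1 h; formic acid extraction, inositol phosphates counted by SPA beads.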"}, "[2]": {"target": "T2, Muscarinic acetylcholine receptor M5 (Homo sapiens) (UniProt P08912)", "T2 sequence (whole entry)": "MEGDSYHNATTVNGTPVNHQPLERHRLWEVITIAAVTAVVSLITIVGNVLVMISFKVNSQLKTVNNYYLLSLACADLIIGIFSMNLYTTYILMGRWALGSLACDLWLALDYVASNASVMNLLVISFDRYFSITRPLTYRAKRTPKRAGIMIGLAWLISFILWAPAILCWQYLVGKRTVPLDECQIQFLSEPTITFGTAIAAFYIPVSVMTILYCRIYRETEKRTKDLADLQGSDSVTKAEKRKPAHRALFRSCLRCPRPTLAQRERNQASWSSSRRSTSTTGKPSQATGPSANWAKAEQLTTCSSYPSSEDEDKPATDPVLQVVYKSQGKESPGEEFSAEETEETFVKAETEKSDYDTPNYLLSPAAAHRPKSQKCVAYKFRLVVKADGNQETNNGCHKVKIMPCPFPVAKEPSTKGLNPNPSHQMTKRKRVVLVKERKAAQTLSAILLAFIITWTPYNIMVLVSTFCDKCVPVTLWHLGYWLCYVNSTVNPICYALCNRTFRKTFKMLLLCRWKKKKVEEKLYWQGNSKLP", "test": "Agonist activity at human M5 receptor expressed in A9 L cells assessed as stimulation of phosphoinositide hydrolysis relative to carbachol", "format": "functional, cell-based", "settings": "L929", "method_in_brief": "as §1"}, "[3]": {"system": "T3, Muscarinic acetylcholine receptor M1 (Homo sapiens), P11229 [E170K]", "T3 sequence (whole entry)": "T1 sequence (whole entry) with E170K", "test": "Agonist activity at human M1 receptor E170K mutant expressed in A9 L cells assessed as stimulation of phosphoinositide hydrolysis relative to carbachol", "format": "functional, cell-based", "settings": "L929", "method_in_brief": "as §1"}, "[4]": {"target": "Muscarinic acetylcholine receptor M1 (Homo sapiens, UniProt P11229, Q185E)", "sequence (P11229 whole entry Q185E)": "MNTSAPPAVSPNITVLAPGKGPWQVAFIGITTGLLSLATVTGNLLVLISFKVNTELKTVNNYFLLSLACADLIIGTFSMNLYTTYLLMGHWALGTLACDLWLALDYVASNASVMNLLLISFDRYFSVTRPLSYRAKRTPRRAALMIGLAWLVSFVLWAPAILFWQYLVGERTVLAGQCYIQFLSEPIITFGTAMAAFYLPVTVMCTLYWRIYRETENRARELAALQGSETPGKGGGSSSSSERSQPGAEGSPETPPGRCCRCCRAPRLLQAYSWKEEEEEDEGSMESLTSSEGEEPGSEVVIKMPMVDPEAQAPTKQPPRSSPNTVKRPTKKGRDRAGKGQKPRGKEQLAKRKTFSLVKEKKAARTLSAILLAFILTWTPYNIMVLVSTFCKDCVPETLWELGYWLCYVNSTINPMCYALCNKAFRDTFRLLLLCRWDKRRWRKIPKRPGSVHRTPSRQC", "format": "functional, cell-based, L929"}, "[5]": {"system": "T4, Muscarinic acetylcholine receptor M1 (Homo sapiens), P11229 [Q185E]", "T4 sequence (whole entry)": "T1 sequence (whole entry) with Q185E", "test": "Agonist activity at human M1 receptor Q185E mutant expressed in A9 L cells assessed as stimulation of phosphoinositide hydrolysis relative to carbachol", "format": "functional, cell-based", "settings": "L929", "method_in_brief": "as §1"}, "[6]": {"target": "Muscarinic acetylcholine receptor M1 (Homo sapiens, UniProt P11229, T192A)", "sequence (P11229 whole entry T192A)": "as the sequence (P11229 whole entry Q185E) above, with E185Q, T192A counted along it", "test": "Inhibition of [3H](R)-QNB binding to human M1 receptor Thr192Ala mutant expressed in A9 L cells", "format": "cell-based, A9L"}, "[7]": {"target": "T5, Muscarinic acetylcholine receptor M1/M5 chimeric protein (Homo sapiens, UniProt P08912+P11229)", "T5 sequence (P11229 whole entry)": "T1 sequence (whole entry)", "T5 sequence (P08912 whole entry)": "T2 sequence (whole entry)", "test": "Inhibition of [3H](R)-QNB binding to human M1/M5(o2) chimeric receptor expressed in A9 L cells", "format": "cell-based, A9L"}, "[8]": {"target": "T5, Muscarinic acetylcholine receptor M1/M5 chimeric protein", "test": "Inhibition of [3H](R)-QNB binding to human M1/M5(o3) chimeric receptor expressed in A9 L cells", "format": "cell-based, A9L"}, "[9]": {"target": "T5, Muscarinic acetylcholine receptor M1/M5 chimeric protein", "test": "Inhibition of [3H](R)-QNB binding to human M1/M5(o2o3) chimeric receptor expressed in A9 L cells", "format": "cell-based, A9L"}, "[10]": {"target": "T5, Muscarinic acetylcholine receptor M1/M5 chimeric protein", "test": "Agonist activity at human M1/M5(o2) chimeric receptor expressed in A9 L cells assessed as stimulation of phosphoinositide hydrolysis", "format": "functional, cell-based, L929"}, "[11]": {"target": "T6, Muscarinic acetylcholine receptor M1/M5 chimeric protein (Homo sapiens) (UniProt P11229+P08912)", "test": "Agonist activity at human M1/M5(o2) chimeric receptor expressed in A9 L cells assessed as stimulation of phosphoinositide hydrolysis relative to carbachol", "format": "functional, cell-based", "settings": "L929", "method_in_brief": "as §1"}, "[12]": {"target": "T5, Muscarinic acetylcholine receptor M1/M5 chimeric protein", "test": "Agonist activity at human M1/M5(o3) chimeric receptor expressed in A9 L cells assessed as stimulation of phosphoinositide hydrolysis", "format": "functional, cell-based, L929"}, "[13]": {"target": "T6, Muscarinic acetylcholine receptor M1/M5 chimeric protein (Homo sapiens)", "test": "Agonist activity at human M1/M5(o3) chimeric receptor expressed in A9 L cells assessed as stimulation of phosphoinositide hydrolysis relative to carbachol", "format": "functional, cell-based", "settings": "L929", "method_in_brief": "as §1"}, "[14]": {"target": "T6, Muscarinic acetylcholine receptor M1/M5 chimeric protein (Homo sapiens)", "test": "Agonist activity at human M1/M5(o2o3) chimeric receptor expressed in A9 L cells assessed as stimulation of phosphoinositide hydrolysis relative to carbachol", "format": "functional, cell-based", "settings": "L929", "method_in_brief": "as §1"}, "[15]": {"target": "Muscarinic acetylcholine receptor M1 (Homo sapiens, UniProt P11229, E170K)", "sequence (P11229 whole entry E170K)": "as the sequence (P11229 whole entry Q185E) above, with E170K, E185Q counted along it", "format": "functional, cell-based, L929"}},
  "note": "Residue numbers refer to the chain shown, from its start. Active and inactive are the calls of the source. No cut-off for these calls is given here.",
  "data": [
    {"smiles": "CN1CCC=C(c2nsnc2OCCOCCOCCOCCOc2nsnc2C2=CCCN(C)C2)C1", "values": [
      {"measurement": "Smax", "setting": "[1]", "value": 69, "unit": "%"},
      {"measurement": "Activity", "setting": "[2]", "value": "inactive"},
      {"measurement": "Smax", "setting": "[3]", "value": 66, "unit": "%"},
      {"measurement": "EC50", "setting": "[4]", "value": 0.0501, "unit": "µM"},
      {"measurement": "Smax", "setting": "[5]", "value": 50, "unit": "%"},
      {"measurement": "Ki", "setting": "[6]", "value": 0.1, "unit": "µM"},
      {"measurement": "Ki", "setting": "[7]", "value": 0.0398, "unit": "µM"},
      {"measurement": "Ki", "setting": "[8]", "value": 0.02, "unit": "µM"},
      {"measurement": "Ki", "setting": "[9]", "value": 0.1, "unit": "µM"},
      {"measurement": "EC50", "setting": "[10]", "value": 0.0794, "unit": "µM"},
      {"measurement": "Smax", "setting": "[11]", "value": 34, "unit": "%"},
      {"measurement": "EC50", "setting": "[12]", "value": 0.631, "unit": "µM"},
      {"measurement": "Smax", "setting": "[13]", "value": 23, "unit": "%"},
      {"measurement": "Smax", "setting": "[14]", "value": 2, "unit": "%"},
      {"measurement": "EC50", "setting": "[15]", "value": 0.01, "unit": "µM"}
    ]}
  ]
}
